The values that follow come from PMC4661106 (Bioorganic & medicinal chemistry, 2015).

In data set [1] the target is T1, HIV-1 PR (Human immunodeficiency virus type 1 group M subtype B, UniProt P04585). The format is biochemical.
For another data set, the system named is MT-4 cells. Nature of the data set: Endpoint cytotoxicity assay, viable cells by trypan-blue dye exclusion. Particulars: three days, Figure 5; for general cytotoxicity to MT-4 cells: at 100 μM; for general cytotoxicity: tolerated by MT-4 cells: up to 50 μM. The format is cell-based. Summed up: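 Uninfected MT-4 cells were seeded at 2 × 10^5 cells/ml, in triplicate, in medium with carrier only or test compound at 10, 50 or 100 μM. Compounds were dissolved in DMSO and diluted in medium to a final DMSO of 0.25%. Incubation was 37 °C, 5% CO2. After three days, viable cells were counted by trypan-blue dye exclusion.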

In data set [2] the test system is HIV replication in TZM-bl cells. Nature of the data set: Viral replication inhibition assay, luciferase reporter. The format is cell-based. Particulars: doses of 50 μM or higher, MOI = 0.01. A digest of the protocol:
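TZM-bl cells (HeLa-derived; CD4, CCR5, CXCR4; tat-driven luciferase) were seeded at 1×10^4 cells/mL and incubated overnight. The medium was then replaced with replication-competent pNL4-3 HIV or mock, in medium with carrier or test compound at final 25, 50 or 100 μM. Final DMSO was 0.25%. Conditions were run in triplicate. On the indicated days post infection, cells were PBS-washed and luciferase was read. RLU was expressed relative to the untreated control.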
Background: Reporter assays use an easily measured gene product as a stand-in for the process of interest.

For data set [3], the target named is T1, HIV-1 PR. Description: Michaelis-Menten kinetics, mode of inhibition. It is filed as biochemical. Particulars: Michaelis-Menten analysis, Figure 4.
A short description of another data set: Compound solubility. It is filed as physicochemical.

As usually defined, the Ki is a measure of affinity in units of concentration, obtained from inhibition or displacement. The low end stands for tighter binding, the high end for weaker binding. Regarding `CCC(C)[C@@H]1N=C(C)c2ccc(C(=O)OC(C)(C)C)cc2NC1=O` (stereo in doubt) [Compound 6e, (S)-tert-Butyl 3-((R)-sec-butyl)-5-methyl-2-oxo-2,3-dihydro-1H-benzo[e][1,4]diazepine-8-carboxylate], the inhibition constant (Ki) at HIV-1 PR [1] was greater than 200 µM.
Regarding `CC1=NCC(=O)Nc2cc(C(=O)OC(C)(C)C)ccc21` [Compound 6a, tert-Butyl 5-methyl-2-oxo-2,3-dihydro-1H-benzo[e][1,4]diazepine-8-carboxylate], the inhibitory constant (Ki) on HIV-1 PR [1] was greater than 200 µM.
On HIV-1 PR [1], `CC1=N[C@@H](C)C(=O)Nc2cc(C(=O)OC(C)(C)C)ccc21` [Compound 6b, (S)-tert-Butyl 3,5-dimethyl-2-oxo-2,3-dihydro-1H-benzo[e][1,4]diazepine-8-carboxylate] had an inhibitory constant (Ki) greater than 200 µM.
As for `CC1=N[C@H](CC(C)C)C(=O)Nc2cc(C(=O)OC(C)(C)C)ccc21` [Compound 6d, (R)-tert-Butyl 3-isobutyl-5-methyl-2-oxo-2,3-dihydro-1H-benzo[e][1,4]diazepine-8-carboxylate], the Ki at HIV-1 PR [1] was greater than 200 µM.
For the compound `CC1=N[C@@H](C)C(=O)Nc2cc(C(=O)O)ccc21` [Compound 7b, (S)-3,5-Dimethyl-2-oxo-2,3-dihydro-1H-benzo[e][1,4]diazepine-8-carboxylic acid], the inhibition constant Ki at HIV-1 PR [1] is greater than 200 µM.
The same measure, in the same setting: as for `CC1=N[C@@H](CC(C)C)C(=O)Nc2cc(C(=O)O)ccc21` [Compound 7c, (S)-3-Isobutyl-5-methyl-2-oxo-2,3-dihydro-1H-benzo[e][1,4]diazepine-8-carboxylic acid], the figure is greater than 200 µM; as for `CC1=N[C@H](CC(C)C)C(=O)Nc2cc(C(=O)O)ccc21` [Compound 7d, (R)-3-Isobutyl-5-methyl-2-oxo-2,3-dihydro-1H-benzo[e][1,4]diazepine-8-carboxylic acid], greater than 200 µM.
Still for that read-out and setting: as for `CC1=N[C@@H](Cc2ccccc2)C(=O)Nc2cc(C(=O)O)ccc21` [Compound 7f, (S)-3-Benzyl-5-methyl-2-oxo-2,3-dihydro-1H-benzo[e][1,4]diazepine-8-carboxylic acid], the figure is greater than 200 µM; as for `CC1=N[C@H](Cc2ccccc2)C(=O)Nc2cc(C(=O)O)ccc21` [Compound 7g, (R)-3-benzyl-5-methyl-2-oxo-2,3-dihydro-1H-benzo[e][1,4]diazepine-8-carboxylic acid], greater than 200 µM.
For the compound `CC1=N[C@H](CC(C)C)C(=O)N(Cc2ccccc2)c2cc(C(=O)OC(C)(C)C)ccc21` [Compound 8h, (R)-tert-Butyl 1-benzyl-3-isobutyl-5-methyl-2-oxo-2,3-dihydro-1H-benzo[e][1,4]diazepine-8-carboxylate], on HIV-1 PR [1], the Ki is greater than 200 µM.
The same measure, in the same setting: then `CC1=N[C@H](CC(C)C)C(=O)N(Cc2ccncc2)c2cc(C(=O)OC(C)(C)C)ccc21` [Compound 8m, (R)-tert-Butyl 3-isobutyl-5-methyl-2-oxo-1-(pyridin-4-ylmethyl)-2,3-dihydro-1H-benzo[e][1,4]diazepine-8-carboxylate], with greater than 200 µM; and `CCCCCCCCCCNC(=O)CN1C(=O)[C@@H](CC(C)C)N=C(C)c2ccc(C(=O)OC(C)(C)C)cc21` [Compound 8o, (R)-tert-Butyl 3-isobutyl-5-methyl-2-oxo-1-(2-oxo-2-(decylamino)ethyl)-2,3-dihydro-1H-benzo[e][1,4]diazepine-8-carboxylate], with greater than 200 µM.
Same read-out and setting: as for `CCCCCCNC(=O)CN1C(=O)[C@@H](CC(C)C)N=C(C)c2ccc(C(=O)OC(C)(C)C)cc21` [Compound 8q, (R)-tert-Butyl 3-isobutyl-5-methyl-2-oxo-1-(2-oxo-2-(hexylamino)ethyl)-2,3-dihydro-1H-benzo[e][1,4]diazepine-8-carboxylate], the figure is greater than 200 µM.
Still for that read-out and setting: then `CC1=N[C@H](CC(C)C)C(=O)N(CC(=O)N2CCN(C(=O)OCc3ccccc3)CC2)c2cc(C(=O)OC(C)(C)C)ccc21` [Compound 8s, (R)-tert-Butyl 1-(2-(4-((benzyloxy)carbonyl)piperazin-1-yl)-2-oxoethyl)-3-isobutyl-5-methyl-2-oxo-2,3-dihydro-1H-benzo[e][1,4]diazepine-8-carboxylate], with greater than 200 µM; and `CC1=N[C@H](CC(C)C)C(=O)N(CC(=O)N2CCN(C(=O)OCC3c4ccccc4-c4ccccc43)CC2)c2cc(C(=O)OC(C)(C)C)ccc21` [Compound 8t, (R)-tert-Butyl 1-(2-(4-(((9H-fluoren-9-yl)methoxy)carbonyl)piperazin-1-yl)-2-oxoethyl)-3-isobutyl-5-methyl-2-oxo-2,3-dihydro-1H-benzo[e][1,4]diazepine-8-carboxylate], with greater than 200 µM.
As for `CC1=N[C@H](CC(C)C)C(=O)N(Cc2ccc(C3CCCCC3)cc2)c2cc(C(=O)O)ccc21` [Compound 9d, (R)-1-(4-Cyclohexylbenzyl)-3-isobutyl-5-methyl-2-oxo-2,3-dihydro-1H-benzo[e][1,4]diazepine-8-carboxylic acid], in the data set on MT-4 cells, the “general cytotoxicity to MT-4 cells” value was “particularly cytotoxic” and the “general cytotoxicity: tolerated by MT-4 cells” value (shortened to “general cytotoxicity: tolerated”) is given as “tolerated”. For the same compound, the “inhibition of HIV replication within cells (RLU relative to control)” value (from here on “inhibition … (RLU relative to control)”) in data set [2] is reported as “appeared to inhibit HIV replication”.
In the case of `CC1=N[C@H](CC(C)C)C(=O)N(Cc2ccccc2)c2cc(C(=O)O)ccc21` [Compound 9h, (R)-1-Benzyl-3-isobutyl-5-methyl-2-oxo-2,3-dihydro-1H-benzo[e][1,4]diazepine-8-carboxylic acid], the inhibition constant (Ki) at HIV-1 PR [1] was greater than 200 µM.
Consider `CC1=N[C@H](CC(C)C)C(=O)N(Cc2ccc(-c3ccccc3)cc2)c2cc(C(=O)O)ccc21` [Compound 9j, (R)-1-([1,1′-Biphenyl]-4-ylmethyl)-3-isobutyl-5-methyl-2-oxo-2,3-dihydro-1H-benzo[e][1,4]diazepine-8-carboxylic acid], for which, in the data set with MT-4 cells, the “general cytotoxicity to MT-4 cells” value is reported as “particularly cytotoxic” and the “general cytotoxicity: tolerated” value is listed as “tolerated”. In addition, the “inhibition … (RLU relative to control)” value in data set [2] is “appeared to inhibit HIV replication”.
`CC1=N[C@H](CC(C)C)C(=O)N(CC(C)C)c2cc(C(=O)O)ccc21` [Compound 9k, (R)-1,3-Diisobutyl-5-methyl-2-oxo-2,3-dihydro-1H-benzo[e][1,4]diazepine-8-carboxylic acid] yielded a Ki on HIV-1 PR [1] greater than 200 µM.
The same measure, in the same setting: as for `CC1=N[C@H](CC(C)C)C(=O)N(CC(=O)O)c2cc(C(=O)O)ccc21` [Compound 9l, (R)-1-(Carboxymethyl)-3-isobutyl-5-methyl-2-oxo-2,3-dihydro-1H-benzo[e][1,4]diazepine-8-carboxylic acid], the figure is greater than 200 µM.
The same measure, in the same setting: then `CC1=N[C@H](CC(C)C)C(=O)N(Cc2ccncc2)c2cc(C(=O)O)ccc21` [Compound 9m, (R)-3-Isobutyl-5-methyl-2-oxo-1-(pyridin-4-ylmethyl)-2,3-dihydro-1H-benzo[e][1,4]diazepine-8-carboxylic acid], with greater than 200 µM.
For the compound `CCCCCCCCCCNC(=O)CN1C(=O)[C@@H](CC(C)C)N=C(C)c2ccc(C(=O)O)cc21` [Compound 9o, (R)-3-Isobutyl-5-methyl-2-oxo-1-(2-oxo-2-(decylamino)ethyl)-2,3-dihydro-1H-benzo[e][1,4]diazepine-8-carboxylic acid], on HIV-1 PR [3], the mode of inhibition result is “competitive inhibitor”. For the same compound, in the data set with MT-4 cells, the “general cytotoxicity to MT-4 cells” value is given as “particularly cytotoxic” and the “general cytotoxicity: tolerated” value is “tolerated”. Also, the solubility entry in the data set “Compound solubility” is “poor solubility”. Moreover, the “inhibition … (RLU relative to control)” value in data set [2] was “appeared to inhibit HIV replication”.
On to `CCCCCCCCCCCCCCCCNC(=O)CN1C(=O)[C@@H](CC(C)C)N=C(C)c2ccc(C(=O)O)cc21` [Compound 9p, (R)-3-isobutyl-5-methyl-2-oxo-1-(2-oxo-2-(hexadecylamino)ethyl)-2,3-dihydro-1H-benzo[e][1,4]diazepine-8-carboxylic acid], for which, in the data set on MT-4 cells, the “general cytotoxicity to MT-4 cells” value was “particularly cytotoxic” and the “general cytotoxicity: tolerated” value was “All but 9p were tolerated”. The “inhibition … (RLU relative to control)” value in data set [2] is given as “appeared to inhibit HIV replication”.
At HIV-1 PR [1], `CC1=N[C@H](CC(C)C)C(=O)N(CC(=O)N2CCNCC2)c2cc(C(=O)O)ccc21` [Compound 9r, (R)-3-Isobutyl-5-methyl-2-oxo-1-(2-oxo-2-(piperazin-1-yl)ethyl)-2,3-dihydro-1H-benzo[e][1,4]diazepine-8-carboxylic acid] returned a Ki greater than 200 µM.
